Data published in ChEMBL document CHEMBL1150929, “Synthesis and cytotoxic activity of pyranocoumarins of the seselin and xanthyletin series” (J Nat Prod, 1998).
The source made the active and inactive calls. No cut-off for these calls is given here.

These compounds were tested on L1210 (assay: Cell cycle arrest in mouse L1210 cells by accumulation at G1 phase after 21 hrs by flow cytometry). Conditions: not given.
Assay type: functional, cell-based

Q: `CC(=O)OC1CC(C)(C)Oc2cc3oc(=O)ccc3cc21` (racemic) was tested. Which Activity did it give?
A: Its Activity is “inactive”.

Q: How did the Activity turn out when `CC1(C)CC(O)c2cc3ccc(=O)oc3cc2O1` (racemic) was run?
A: The Activity was “inactive”.

Q: With `CC1(C)CC(O)c2c(ccc3ccc(=O)oc23)O1` (racemic) as the compound, how does the Activity read?
A: Its Activity is “inactive”.

These compounds were tested on L1210 (assay: Cytotoxicity against mouse L1210 cells after 48 hrs by […] assay). Conditions: L1210, 48 h.
Assay type: functional, cell-based
Procedure, shortened: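 L1210 cells grown in RPMI 1640 plus 10% fetal calf serum, 2 mM L-glutamine, penicillin/streptomycin, 10 mM HEPES (pH 7.4); exposed 48 h to nine serial drug dilutions in triplicate; microculture tetrazolium read-out; IC50 = concentration halving optical density versus untreated controls; mean of 2 independent experiments.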

Q: For `CC(=O)O[C@H]1c2c(ccc3ccc(=O)oc23)OC(C)(C)[C@H]1OC(C)=O` (racemic), which IC50 is on record?
A: The IC50 was over 100 µM.

Q: `CC(=O)O[C@H]1c2c(ccc3ccc(=O)oc23)OC(C)(C)[C@@H]1Br` (racemic) was tested. Which IC50 did it give?
A: The IC50 was 60.3 µM.

Q: `CC1(C)Oc2cc3oc(=O)ccc3cc2[C@@H](O)[C@@H]1Br` (racemic) was tested. Which IC50 did it give?
A: The IC50 was over 100 µM.

Q: With `CC(=O)O[C@@H]1c2cc3ccc(=O)oc3cc2OC(C)(C)[C@@H]1OC(C)=O` (racemic) as the compound, how does the IC50 read?
A: The IC50 was over 100 µM.

Q: How did the IC50 turn out when `CC1(C)Oc2cc3oc(=O)ccc3cc2[C@@H](O)[C@H]1O` (racemic) was run?
A: Its IC50 is over 100 µM.

Q: Which IC50 does the source give for `CC(=O)OC1CC(C)(C)Oc2cc3oc(=O)ccc3cc21` (racemic) here?
A: Its IC50 is 5 µM.

Q: How did the IC50 turn out when `CC1(C)CC(OC(=O)c2ccccc2)c2c(ccc3ccc(=O)oc23)O1` (racemic) was run?
A: Its IC50 is 30.9 µM.

Q: `CC1(C)CC(OC(=O)c2ccccc2)c2cc3ccc(=O)oc3cc2O1` (racemic) was tested. Which IC50 did it give?
A: The IC50 was 90.1 µM.

Q: Which IC50 does the source give for `CC1(C)CC(OC(=O)NCCCl)c2c(ccc3ccc(=O)oc23)O1` (racemic) here?
A: The IC50 was 67.2 µM.

Q: How did the IC50 turn out when `CC1(C)Oc2ccc3ccc(=O)oc3c2[C@H](OC(=O)c2ccccc2)[C@H]1Br` (racemic) was run?
A: Its IC50 is 10.3 µM.

Q: Which IC50 does the source give for `CC1(C)Oc2ccc3ccc(=O)oc3c2[C@H](O)[C@@H]1O` (racemic) here?
A: Its IC50 is over 100 µM.

Q: Which IC50 does the source give for `CC(=O)O[C@@H]1c2cc3ccc(=O)oc3cc2OC(C)(C)[C@H]1Br` (racemic) here?
A: The IC50 was over 100 µM.

Q: Which IC50 does the source give for `CC1(C)CC(O)c2cc3ccc(=O)oc3cc2O1` (racemic) here?
A: Its IC50 is 6.5 µM.

Q: `CC1(C)CC(O)c2c(ccc3ccc(=O)oc23)O1` (racemic) was tested. Which IC50 did it give?
A: The IC50 was 0.9 µM.

Q: `CC(=O)OC1CC(C)(C)Oc2ccc3ccc(=O)oc3c21` (racemic) was tested. Which IC50 did it give?
A: Its IC50 is 24.7 µM.

Q: With `CC1(C)Oc2ccc3ccc(=O)oc3c2[C@H](O)[C@H]1Br` (racemic) as the compound, how does the IC50 read?
A: Its IC50 is over 100 µM.

Q: With `CC1(C)Oc2cc3oc(=O)ccc3cc2[C@@H](OC(=O)c2ccccc2)[C@@H]1Br` (racemic) as the compound, how does the IC50 read?
A: Its IC50 is 36.5 µM.
